This is a sample that favours compounds with a hit; in the whole collection about 3.8% have one here.
KCNK3 inh: human KCNK3 channel inhibition, primary screen; B-score at 10 µM; AID 602410; O14649; CHO-KCNK3 thallium flux, FluxOR fluorescence; active compounds read low; 340,000 compounds, 0.84% hits;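 active = B-score under library mean minus 4 SD, starting fluorescence ratio at most library mean plus 5 SD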;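 also: more negative B-score means stronger inhibition of thallium flux through KCNK3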
KCNK9 block: blocks the human KCNK9 two-pore domain potassium channel | B-score at 10 µM | Q9NPC2 | 310,000 compounds, 1.2% hits | HEK293 KCNK9, FluxOR thallium flux fluorescence; active compounds read low;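 active = ratio B-score over 3 SD below the library mean, with starting fluorescence within 5 SD of its mean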;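 also: negative B-score means less thallium flux so channel inhibition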
Kir21 block: Kir2.1 (mouse) channel inhibition. HEK293-Kir2.1, FluxOR thallium flux fluorescence; active compounds read low. B-score at 10 µM. 310,000 compounds, 0.85% hits;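 active = fluorescence ratio B-score at or below minus 3 SD of library scores, with starting-brightness B-score within 2 SD, cut at about -4.2 in these data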;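 also: channel flux triggered by added potassium and thallium sulfate stimulus; B-score of peak minus minimum fluorescence over baseline after thallium stimulus; more negative B-score means stronger Kir2.1 block with less thallium influx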
Target sequence (P35561 whole entry, looked up): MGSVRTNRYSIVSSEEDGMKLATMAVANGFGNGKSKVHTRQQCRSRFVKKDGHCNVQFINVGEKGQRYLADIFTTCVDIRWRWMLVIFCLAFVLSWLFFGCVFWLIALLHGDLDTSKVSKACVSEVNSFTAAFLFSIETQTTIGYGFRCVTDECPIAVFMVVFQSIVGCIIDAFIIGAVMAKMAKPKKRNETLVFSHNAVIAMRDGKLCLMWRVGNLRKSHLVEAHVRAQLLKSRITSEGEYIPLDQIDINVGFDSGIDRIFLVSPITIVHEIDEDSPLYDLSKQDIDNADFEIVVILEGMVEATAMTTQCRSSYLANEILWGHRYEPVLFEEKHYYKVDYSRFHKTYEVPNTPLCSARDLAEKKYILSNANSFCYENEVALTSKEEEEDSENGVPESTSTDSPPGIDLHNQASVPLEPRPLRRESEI
KCNQ1 pot: potentiators or activators of human KCNQ1 potassium channel; P51787; B-score at 10 µM; CHO-K1 KCNQ1, thallium flux FluxOR fluorescence; active compounds read high; 310,000 compounds, 0.35% hits;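 active = fluorescence ratio B-score, a plate-corrected score, at least three library SD, with initial intensity B-score within 5 SD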
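Assay system: CHO-K1 cells stably expressing KCNQ1; Medium: assay buffer with matched DMSO; Also added: K+/Tl+ depolarizing stimulus; Dosing: single dose; Timing: dye 90 min, compound 20 min, room temperature; Measured by: kinetic FluxOR thallium fluorescence, 10-s 1-Hz baseline, 110-s post-stimulus read; Read-out: peak-minus-minimum fluorescence over initial fluorescence, negative-control normalized, B-scored.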
hERG protect: shields human hERG channel from block by proarrhythmic agents. CHO-hERG, FluxOR thallium flux, dofetilide IC70 present. activation (rescue from dofetilide block), less the hit threshold, % at 10 µM. AID 1511. 310,000 compounds, 0.51% hits. Q12809;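 active = activation above the mean of controls blocked by dofetilide plus 5 SD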;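 also: thallium influx through hERG after potassium depolarization seen as dye fluorescence rise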
KCNQ1 block: blocks the human KCNQ1 potassium channel; B-score at 10 µM; 310,000 compounds, 1.3% hits; P51787; CHO-K1 KCNQ1, FluxOR thallium flux fluorescence; active compounds read high;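 active = compounds whose thallium flux B-score, printed positive for inhibition, exceeds three library SD while starting fluorescence stays within three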;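 also: channel opened by potassium depolarization with thallium stimulus after 20 min compound exposure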
A number is an active result; 0 = inactive; - = not tested or not shown.

SMILES | KCNK3 inh | KCNK9 block | Kir21 block | KCNQ1 pot | hERG protect | KCNQ1 block
Cc1ccc(/C=C2\CCC3=C2OC(N)=C(C#N)C3c2ccc(C)cc2)cc1 (stereo not drawn) | 0 | 0 | 0 | 0 | 0 | 0
NC(=O)c1ccccc1NC(=O)CN1CCOCC1 | 0 | 0 | 0 | 0 | 0 | 0
CSc1nc(N)c2cn[nH]c2n1 | 0 | - | - | - | - | -
C=CC[n+]1c(/C=C/c2ccc(OC(C)=O)c(OC)c2)ccc2ccccc21 | 0 | 0 | 0 | 12 | 0 | 0
CC(Oc1ccc(Cl)cc1Cl)C(=O)Nc1ccc2oc(-c3ccncc3)nc2c1 (stereo not drawn) | -10 | 0 | 0 | 0 | 0 | 0
Cc1ccc(CNC(=O)COc2ccc(C(=O)c3ccc(F)cc3)cc2)cc1 | 0 | 0 | 0 | 0 | 0 | 0
c1ccc(SCCOCCN2CCc3ccccc3C2)cc1 | 0 | 0 | -5.4 | 0 | 0 | 0
CCOc1ccc2[nH]c(=O)c(CN(Cc3nnnn3Cc3ccco3)C3CCCCC3)cc2c1 | -10 | 0 | 0 | 0 | 0 | 0
O=C(NC(Cc1ccccc1)C(=O)NCCc1ccccn1)c1ccccc1 (stereo not drawn) | 0 | 0 | 0 | 0 | 0 | 0
CCC1CCCCN1c1nc(-c2cccc(OC)c2O)nc2ccccc12 (stereo not drawn) | 0 | -7.6 | 0 | 0 | 0 | 0
Cc1ccsc1/C=N/NC(=O)c1ccccn1 | 0 | 0 | 0 | 0 | 4.7 | 0
Cc1nc(S(=O)(=O)c2ccc(Cl)cc2)c(N(C)C)o1 | 0 | 0 | 0 | 0 | 0 | 0
Cc1cc(C(=O)CCl)c(C)n1-c1cccc([N+](=O)[O-])c1 | 0 | 0 | 0 | 11 | 0 | 0
O=C(Nc1cccc(F)c1)c1ccc(Br)o1 | 0 | 0 | 0 | 0 | 0 | 0
O=C(CSc1ccccc1F)NNC(=O)c1ccncc1 | 0 | - | - | - | - | -
CSc1ccc(CN2CCCC(CO)(Cc3ccccc3)C2)cc1 (stereo not drawn) | 0 | 0 | -4.5 | 0 | 0 | 0
CC(C)(C)OC(=O)CC1(C#N)c2ccccc2C(Br)=CN1C(=O)c1ccccc1 (stereo not drawn) | 0 | -7.4 | 0 | 0 | 0 | 0
CSc1ccccc1NC(=O)C(=O)c1c[nH]c2ccccc12 | 0 | 0 | 0 | 0 | 0 | 0
COc1cccc(NC(=O)CSc2nnc3ccc(-c4ccncc4)nn23)c1 | 0 | 0 | 0 | 0 | 0 | 0
CC(=O)N1N=C(c2cccc(Cl)c2)OC1c1ccc(C(C)C)cc1 (stereo not drawn) | 0 | 0 | 0 | 0 | 0 | 6
CC(=O)OCC1O[C@@H](O[C@@H]2C[C@H]3C(C)(C)[C@H](OC(C)=O)CC[C@]3(C)[C@H]3CC[C@]45C[C@]4(CC[C@H]5[C@@H](C)C[C@@H](O)[C@H](O)C(C)(C)O)[C@@]32C)[C@H](O)[C@@H](O)[C@@H]1O (stereo partly drawn) | - | 0 | 0 | 0 | 6.5 | 0
O=C(CCN1C(=O)c2cccc([N+](=O)[O-])c2C1=O)Nc1nccs1 | 0 | 0 | 0 | 0 | 0 | 0
O=C(NC(=S)Nc1ccccc1N1CCCCC1)c1ccco1 | 0 | 0 | 0 | 0 | 14 | 0
O=C(CC(c1ccccc1)c1ccccc1)Nc1ncn[nH]1 | 0 | 0 | 0 | 24 | 0 | 0
O=S(=O)([N-]c1nc2ccccc2nc1-[n+]1ccc(CCCc2ccccc2)cc1)c1cccs1 | 0 | -6.82 | 0 | 0 | 0 | 0
SMILES | KCNK3 inh | KCNK9 block | Kir21 block | KCNQ1 pot | hERG protect | KCNQ1 block
Cc1nc2c(C(=O)N3CCN(c4ccccn4)CC3)cnn2c(C)c1Cc1cccc(Cl)c1 | 0 | 0 | 0 | 7 | 0 | 0
CN1C(=O)/C(=N\OC(=O)c2cccc3ccccc23)c2ccccc21 | 0 | 0 | 0 | 18 | 11.5 | 0
COc1ccc(C)cc1NS(=O)(=O)c1ccc(NS(=O)(=O)c2ccc(NC(C)=O)cc2)cc1 | 0 | 0 | 0 | 0 | 0 | 0
Cc1ccc(NC(=S)Nc2ccc(S(=O)(=O)N3CCOCC3)cc2)cc1S(=O)(=O)N1CCOCC1 | 0 | 0 | 0 | 0 | 0 | 7
O=C1CNC(=S)N1C1CCCCCC1 | 0 | 0 | -5.61 | 0 | 0 | 0
O=C1CSC(c2ccccc2)N1Cc1ccccc1 (stereo not drawn) | 0 | 0 | 0 | 0 | 0 | 0
Cc1ccccc1OCC(=O)Nc1ccc(C(=O)Nc2ccccc2C(=O)O)cc1 | 0 | 0 | 0 | 0 | 0 | 0
COc1ccc(N2C(=O)C3CCCN3C2=O)cc1 (stereo not drawn) | 0 | 0 | 0 | 0 | 4.9 | 0
COC(=O)c1ccc(COc2ccccc2OC)o1 | 0 | 0 | 0 | 0 | 0 | 0
Cc1ccc(NC(=S)N2CCCCC2)cc1C | 0 | 0 | 0 | 0 | 0 | 0
Cc1ccc(S(=O)(=O)/N=C2/NC(=O)/C(=C/c3ccc(Br)o3)S2)cc1 | 0 | 0 | 0 | 0 | 0 | 0
